Data: ChEMBL document CHEMBL4321796, “Proteolysis Targeting Chimeras for the Selective Degradation of Mcl-1/Bcl-2 Derived from Nonselective Target Binding Ligands” (J Med Chem, 2019)
pIC50: −log10 of the molar value. The source made the active and inactive calls. The rule behind the calls is not given here.

Experiments:
[1] = molecular target: Induced myeloid leukemia cell differentiation protein Mcl-1 (Homo sapiens, UniProt Q07820); test: Inhibition of biotinylated Bim peptide (81 to 106 residues) binding to His-tagged human Mcl-1 expressed in Escherichia coli BL21 (DE3) cells preincubated for 1 hr followed by biotinylated Bim peptide addition measured after 2 hrs by ELISA
Chain of Induced myeloid leukemia cell differentiation protein Mcl-1 (Q07820 whole entry, the tested form may be a part): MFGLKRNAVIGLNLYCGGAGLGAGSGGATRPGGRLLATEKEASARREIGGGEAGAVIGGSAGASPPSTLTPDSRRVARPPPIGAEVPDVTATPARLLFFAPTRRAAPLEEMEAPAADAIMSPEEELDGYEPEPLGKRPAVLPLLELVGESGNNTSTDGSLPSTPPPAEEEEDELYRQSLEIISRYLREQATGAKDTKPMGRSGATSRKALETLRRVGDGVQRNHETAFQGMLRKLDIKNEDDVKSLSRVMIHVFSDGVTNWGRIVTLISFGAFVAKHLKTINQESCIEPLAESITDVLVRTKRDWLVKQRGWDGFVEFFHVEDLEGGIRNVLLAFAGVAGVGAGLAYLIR
Summary of the method: (§1)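 Inhibitor serially diluted (100–0.1 µM) from 10 mM DMSO stock, preincubated 1 h with 200 nM His-tagged protein in PBS (final DMSO 4%), then added 2 h to streptavidin plates holding biotin-Bim (plated at 0.09 mg/mL). Incubations at 4 °C. Detection with HRP anti-His, TMB 30 min, H2SO4 stop, A450. IC50 averaged from three independent experiments, with SD.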

[2] = molecular target: Apoptosis regulator Bcl-2 (Homo sapiens, UniProt P10415); test: Inhibition of biotinylated Bim peptide (81 to 106 residues) binding to His-tagged human Bcl-2 expressed in Escherichia coli BL21 (DE3) cells preincubated for 1 hr followed by biotinylated Bim peptide addition measured after 2 hrs by ELISA; summary of the method: as §1
Chain of Apoptosis regulator Bcl-2 (P10415 whole entry, the tested form may be a part): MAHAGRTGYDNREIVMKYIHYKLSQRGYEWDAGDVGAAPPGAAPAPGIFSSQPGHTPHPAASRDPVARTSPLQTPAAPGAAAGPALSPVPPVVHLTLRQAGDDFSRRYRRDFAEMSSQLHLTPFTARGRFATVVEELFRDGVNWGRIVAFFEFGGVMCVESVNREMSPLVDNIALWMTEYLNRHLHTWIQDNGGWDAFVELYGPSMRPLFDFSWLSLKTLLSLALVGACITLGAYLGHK

[3] = molecular target: T1, Protein cereblon/Induced myeloid leukemia cell differentiation protein Mcl-1 (Homo sapiens, UniProt Q07820+Q96SW2); test: Induction of CRBN-mediated Mcl-1 degradation in human HeLa cells assessed as relative abundance at 10 uM after 12 hrs by Western blot analysis (reference value: 1); assay type: cell-based
T1 sequence (Q07820 whole entry, looked up): as the sequence (Q07820 whole entry, the tested form may be a part) above
T1 sequence (Q96SW2 whole entry, looked up): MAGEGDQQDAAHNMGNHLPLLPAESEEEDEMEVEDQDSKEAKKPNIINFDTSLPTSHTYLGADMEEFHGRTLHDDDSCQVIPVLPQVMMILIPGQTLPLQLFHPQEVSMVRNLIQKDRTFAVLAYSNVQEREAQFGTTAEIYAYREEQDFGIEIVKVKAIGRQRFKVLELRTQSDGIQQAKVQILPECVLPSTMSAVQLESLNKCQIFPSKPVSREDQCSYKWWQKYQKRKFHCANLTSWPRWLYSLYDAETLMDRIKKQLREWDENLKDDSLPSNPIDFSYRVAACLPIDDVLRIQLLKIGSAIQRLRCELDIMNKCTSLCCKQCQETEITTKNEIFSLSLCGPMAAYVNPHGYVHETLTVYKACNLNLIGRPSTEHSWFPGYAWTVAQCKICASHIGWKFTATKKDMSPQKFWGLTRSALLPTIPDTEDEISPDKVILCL

[4] = molecular target: T1, Protein cereblon/Induced myeloid leukemia cell differentiation protein Mcl-1; test: Induction of CRBN-mediated Mcl-1 degradation in human HeLa cells assessed as relative abundance at 1 uM after 12 hrs by Western blot analysis (reference value: 1); assay type: cell-based
[5] = molecular target: T2, Protein cereblon/Apoptosis regulator Bcl-2 (Homo sapiens, UniProt P10415+Q96SW2); test: Induction of CRBN-mediated Bcl-2 degradation in human HeLa cells assessed as relative abundance at 10 uM after 12 hrs by Western blot analysis (reference value: 1); assay type: cell-based
T2 sequence (P10415 whole entry, looked up): as the sequence (P10415 whole entry, the tested form may be a part) above
T2 sequence (Q96SW2 whole entry, looked up): as the sequence (Q96SW2 whole entry, looked up) above

[6] = molecular target: T2, Protein cereblon/Apoptosis regulator Bcl-2; test: Induction of CRBN-mediated Bcl-2 degradation in human HeLa cells assessed as relative abundance at 1 uM after 12 hrs by Western blot analysis (reference value: 1); assay type: cell-based
[7] = molecular target: T1, Protein cereblon/Induced myeloid leukemia cell differentiation protein Mcl-1; test: Induction of CRBN-mediated Mcl-1 degradation in human HeLa cells at 10 uM after 12 hrs by Western blot analysis relative to control; assay type: cell-based
[8] = molecular target: T2, Protein cereblon/Apoptosis regulator Bcl-2; test: Induction of CRBN-mediated Bcl-2 degradation in human HeLa cells at 10 uM after 12 hrs by Western blot analysis relative to control; assay type: cell-based
[9] = molecular target: T1, Protein cereblon/Induced myeloid leukemia cell differentiation protein Mcl-1; test: Protac activity at CRBN/Mcl-1 in human HeLa cell lysates assessed as ternary complex formation by Western blot analysis based pull-down assay; assay type: subcellular; settings: Lysate
Summary of the method: (§2)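 HeLa lysate (25×10^6 cells, 1% Triton X-100 IP buffer), 1 mg total protein, incubated overnight with 1 µg CRBN antibody across a compound concentration gradient. Capture on protein A+G agarose, three Triton washes, boiled in loading buffer. Mcl-1, Bcl-2 and CRBN detected by immunoblotting. n=3 independent samples.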

[10] = molecular target: T2, Protein cereblon/Apoptosis regulator Bcl-2; test: Protac activity at CRBN/Bcl-2 in human HeLa cell lysates assessed as ternary complex formation by Western blot analysis based pull-down assay; assay type: subcellular; settings: Lysate; summary of the method: as §2
NCI-H23 = test: Cytotoxicity against human H23 cells incubated for 24 hrs by CCK8 assay; assay type: functional, cell-based
Summary of the method: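 H23 cells seeded at 4 × 10^4 per mL in RPMI with 10% FBS, L-glutamine and pen/strep. Treated 24 h at various concentrations or with DMSO vehicle (0.05%). Viability read by CCK8 and normalized against cell-free background and untreated cultures; mean ± s.e.m., n=3.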

[11] = molecular target: T1, Protein cereblon/Induced myeloid leukemia cell differentiation protein Mcl-1; test: Induction of CRBN-mediated Mcl-1 degradation in human HeLa cells assessed as formation of ubiquitin adducts of Mcl-1 at 1 to 10 uM after 12 hrs by Western blot analysis; assay type: cell-based
[12] = molecular target: T1, Protein cereblon/Induced myeloid leukemia cell differentiation protein Mcl-1; test: Induction of CRBN-mediated Mcl-1 degradation in human HeLa cells assessed as Mcl-1 level at 10 uM after 12 hrs by Western blot analysis; assay type: cell-based
[13] = molecular target: T2, Protein cereblon/Apoptosis regulator Bcl-2; test: Induction of CRBN-mediated Bcl-2 degradation in human HeLa cells assessed as reduction in Bcl-2 level at 10 uM after 12 hrs by Western blot analysis; assay type: cell-based

SMILES	pIC50 [1]	pIC50 [2]	fold change (FC) [3]	fold change (FC) [4]	fold change (FC) [5]	fold change (FC) [6]	Activity [7]	Activity [8]	Activity [9]	Activity [10]	Activity (NCI-H23)	Activity [11]	Activity [12]	Activity [13]
N#CC1=C(NCCC(=O)NCCNc2cccc3c2C(=O)N(C2CCC(=O)NC2=O)C3=O)c2ccc(Sc3ccc(Br)cc3)c3cccc(c23)C1=O (stereo not given)	4.97	4.98	1	1	1	1	< 20%	< 20%	–	–	–	–	–	–
O=C(CCCCC(=O)NCCN1C(=O)c2cccc3c(Sc4ccc(Br)cc4)ccc(c23)C1=O)NCCCCCCCCNc1cccc2c1C(=O)N(C1CCC(=O)NC1=O)C2=O (stereo not given)	5.27	5.12	1	1	0.9	0.9	–	–	–	–	–	–	–	–
N#CC1=C(NCCC(=O)NCCCCCCNc2cccc3c2C(=O)N(C2CCC(=O)NC2=O)C3=O)c2ccc(Sc3ccc(Br)cc3)c3cccc(c23)C1=O (stereo not given)	5.12	5.71	0.8	0.9	1.1	1	< 20%	< 20%	inactive	inactive	–	–	–	–
O=C(CCCCCNc1cccc2c1C(=O)N(C1CCC(=O)NC1=O)C2=O)NCCCCCCNC(=O)CCCCC(=O)NCCN1C(=O)c2cccc3c(Sc4ccc(Br)cc4)ccc(c23)C1=O (stereo not given)	4.82	4.87	0.9	1	0.9	1	–	–	–	–	–	–	–	–
N#CC1=C(NCCC(=O)NCCCCNc2cccc3c2C(=O)N(C2CCC(=O)NC2=O)C3=O)c2ccc(Sc3ccc(Br)cc3)c3cccc(c23)C1=O (stereo not given)	5.00	5.01	0.8	0.9	1	1	< 20%	< 20%	–	–	–	–	–	–
Cc1nn(C)c(COc2ccc(N3CCN(S(=O)(=O)N(C)C)CC3)cc2)c1-c1cccc2c(CCCOc3cccc4ccccc34)c(C(=O)O)n(CCN3CCOCC3)c12	–	–	–	–	–	–	–	–	–	–	Active	–	–	–
COC(=O)CCNC1=C(C#N)C(=O)c2cccc3c(Sc4ccc(Br)cc4)ccc1c23	5.46	5.34	–	–	–	–	–	–	–	–	–	–	–	–
N#CC1=C(NCCC(=O)NCCCCCC(=O)NCCCCCCNc2cccc3c2C(=O)N(C2CCC(=O)NC2=O)C3=O)c2ccc(Sc3ccc(Br)cc3)c3cccc(c23)C1=O (stereo not given)	4.80	4.93	1.5	1.2	1	1.1	< 20%	< 20%	–	–	–	inactive	–	–
O=C(CCCCC(=O)NCCN1C(=O)c2cccc3c(Sc4ccc(Br)cc4)ccc(c23)C1=O)NCCCCNc1cccc2c1C(=O)N(C1CCC(=O)NC1=O)C2=O (stereo not given)	5.82	5.00	0.9	1	1	1	–	–	–	–	–	–	–	–
COC(=O)CCCCC(=O)NCCN1C(=O)c2cccc3c(Sc4ccc(Br)cc4)ccc(c23)C1=O	5.23	5.32	–	–	–	–	–	–	–	–	–	–	–	–
N#CC1=C(C#N)c2ccc(Sc3ccc(Br)cc3)c3cccc(c23)C1=O	5.69	5.64	1	–	1	–	inactive	inactive	–	–	–	–	inactive	inactive
O=C(CCCCC(=O)NCCN1C(=O)c2cccc3c(Sc4ccc(Br)cc4)ccc(c23)C1=O)NCCNc1cccc2c1C(=O)N(C1CCC(=O)NC1=O)C2=O (stereo not given)	5.10	4.82	1	1	1	1	–	–	–	–	–	–	–	–
N#CC1=C(NCCC(=O)NCCOCCOCCNc2cccc3c2C(=O)N(C2CCC(=O)NC2=O)C3=O)c2ccc(Sc3ccc(Br)cc3)c3cccc(c23)C1=O (stereo not given)	5.64	5.65	2.2	1.8	1	1	< 20%	< 20%	–	–	–	inactive	–	–
CC(C)(C)c1ccc(C(=O)NCCN2C(=O)c3cccc4c(Sc5ccc(Br)cc5)ccc(c34)C2=O)cc1	5.35	5.50	1	–	1	–	inactive	inactive	–	–	Active	–	inactive	inactive
